Laboratory results reported in ChEMBL document CHEMBL1125326, “Potent gonadotropin releasing hormone antagonists with low histamine-releasing activity” (J Med Chem, 1992).
Values after ≈ are worked out from the molar mass of the structure shown.

Key:
[1] = species: Rattus norvegicus; test: Evaluated for the release of histamine in rats (based on 10 animals per dose group); format: functional, organism-based
[2] = test system: Rattus norvegicus; test: Evaluated for the anti-ovulatory activity (rats were injected subcutaneously at noon on proestrus); format: functional
Method in brief: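 Female rats with at least two consecutive normal 4-day cycles, confirmed by vaginal lavage cytology, were dosed once s.c. at noon on proestrus in 50% propylene glycol/0.9% saline. On the morning of expected estrus, the oviducts were examined for ovulated eggs, which were counted. The effective dose came from % females ovulating plotted against log dose, usually with ≥3 dose groups (10 rats per group total).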

SMILES | EC50 [1] [µg/mL] | ED50 [2] [µg]
CC(=O)N[C@H](Cc1ccc2ccccc2c1)C(=O)N[C@H](Cc1ccc(F)cc1)C(=O)N[C@H](Cc1cccnc1)C(=O)N[C@@H](CO)C(=O)N[C@@H](CCCN=C(N)N)C(=O)N[C@H](Cc1cccnc1)C(=O)N[C@@H](CC(C)C)C(=O)N[C@@H](CCCCNC1=NCCCN1)C(=O)N1CCC[C@H]1C(=O)N[C@H](C)C(N)=O | 6.2 (≈ 4.27 µM) | 0.5
CC(=O)N[C@H](Cc1ccc2ccccc2c1)C(=O)N[C@H](Cc1ccc(Cl)cc1)C(=O)N[C@H](Cc1cccnc1)C(=O)N[C@@H](CO)C(=O)N[C@@H](Cc1ccc(O)cc1)C(=O)N[C@H](Cc1cccnc1)C(=O)N[C@@H](CC(C)C)C(=O)N[C@@H](CCCCNC1=NCCCN1)C(=O)N1CCC[C@H]1C(=O)N[C@H](C)C(N)=O | 20 (≈ 13.5 µM) | 0.68
CC/N=C(\NCC)NCCCC[C@H](NC(=O)[C@H](CC(C)C)NC(=O)[C@@H](Cc1c[nH]c2ccccc12)NC(=O)[C@H](Cc1ccc(O)cc1)NC(=O)[C@H](CO)NC(=O)[C@@H](Cc1c[nH]c2ccccc12)NC(=O)[C@@H](Cc1ccc(Cl)cc1)NC(=O)[C@@H](Cc1ccc2ccccc2c1)NC(C)=O)C(=O)N1CCC[C@H]1C(=O)N[C@H](C)C(N)=O | 16 (≈ 10.2 µM) | ~0.9
CC(=O)N[C@H](Cc1ccc2ccccc2c1)C(=O)N[C@H](Cc1ccc(Cl)cc1)C(=O)N[C@H](Cc1c[nH]c2ccccc12)C(=O)N[C@@H](CO)C(=O)N[C@@H](CCCN=C(N)N)C(=O)N[C@H](Cc1c[nH]c2ccccc12)C(=O)N[C@@H](CC(C)C)C(=O)N[C@@H](CCCCNC1=NCCCN1)C(=O)N1CCC[C@H]1C(=O)N[C@H](C)C(N)=O | 0.81 (≈ 0.524 µM) | >2
CC/N=C(\NCC)NCCCC[C@@H](NC(=O)[C@H](Cc1ccc(O)cc1)NC(=O)[C@H](CO)NC(=O)[C@@H](Cc1cccnc1)NC(=O)[C@@H](Cc1ccc(Cl)cc1)NC(=O)[C@@H](Cc1ccc2ccccc2c1)NC(C)=O)C(=O)N[C@@H](Cc1ccccc1)C(=O)N[C@@H](CCCN=C(N)N)C(=O)N1CCC[C@H]1C(=O)N[C@H](C)C(N)=O | < 0.01 | 0.5
CC(=O)N[C@H](Cc1ccc2ccccc2c1)C(=O)N[C@H](Cc1ccc(Cl)cc1)C(=O)N[C@H](Cc1c[nH]c2ccccc12)C(=O)N[C@@H](CO)C(=O)N[C@@H](Cc1ccc(O)cc1)C(=O)N[C@H](CCCCNC1=NCCCN1)C(=O)N[C@@H](CC(C)C)C(=O)N[C@@H](CCCCN=C(N)N)C(=O)N1CCC[C@H]1C(=O)N[C@H](C)C(N)=O | 0.41 (≈ 0.267 µM) | 0.56
CC/N=C(\NCC)NCCCC[C@H](NC(=O)[C@H](CC(C)C)NC(=O)[C@@H](Cc1cccnc1)NC(=O)[C@H](Cc1ccc(O)cc1)NC(=O)[C@H](CO)NC(=O)[C@@H](Cc1cccnc1)NC(=O)[C@@H](Cc1ccc(Cl)cc1)NC(=O)[C@@H](Cc1ccc2ccccc2c1)NC(C)=O)C(=O)N1CCC[C@H]1C(=O)N[C@H](C)C(N)=O | 196 (≈ 131 µM) | 0.6
CC(=O)N[C@H](Cc1ccc2ccccc2c1)C(=O)N[C@H](Cc1ccc(Cl)cc1)C(=O)N[C@H](Cc1cccnc1)C(=O)N[C@@H](CO)C(=O)N[C@@H](CCCN=C(N)N)C(=O)N[C@H](Cc1cccnc1)C(=O)N[C@@H](CC(C)C)C(=O)N[C@@H](CCCCNC1=NCCCN1)C(=O)N1CCC[C@H]1C(=O)N[C@H](C)C(N)=O | 1.5 (≈ 1.02 µM) | 0.295
CC/N=C(\NCC)NCCCC[C@H](NC(=O)[C@H](CC(C)C)NC(=O)[C@@H](Cc1cccnc1)NC(=O)[C@H](CCCN=C(N)N)NC(=O)[C@H](CO)NC(=O)[C@@H](Cc1cccnc1)NC(=O)[C@@H](Cc1ccc(Cl)cc1)NC(=O)[C@@H](Cc1ccc2ccccc2c1)NC(C)=O)C(=O)N1CCC[C@H]1C(=O)N[C@H](C)C(N)=O | 23.6 (≈ 15.9 µM) | 0.425
CCCC/N=C(/N)NCCCC[C@@H](NC(=O)[C@H](Cc1ccc(O)cc1)NC(=O)[C@H](CO)NC(=O)[C@@H](Cc1cccnc1)NC(=O)[C@@H](Cc1ccc(F)cc1)NC(=O)[C@@H](Cc1ccc2ccccc2c1)NC(C)=O)C(=O)N[C@@H](CC(C)C)C(=O)N[C@@H](CCCCN=C(NCC(F)(F)F)NCC(F)(F)F)C(=O)N1CCC[C@H]1C(=O)N[C@H](C)C(N)=O | 59 (≈ 35.5 µM) | 1
